Laboratory results taken from ChEMBL document CHEMBL2385063, “Identification of 2-(2-(1-naphthoyl)-8-fluoro-3,4-dihydro-1H-pyrido[4,3-b]indol-5(2H)-yl)acetic acid (setipiprant/ACT-129968), a potent, selective, and orally bioavailable chemoattractant receptor-homologous molecule expressed on Th2 cells (CRTH2) antagonist” (J Med Chem, 2013).
Converted amounts (≈) assume the structure as drawn.

Assays:
[1] = Intrinsic clearance in rat hepatocytes measured per 10^6 cells at 1 uM by LC/MS-MS analysis; assay type: ADME, cell-based, Hepatocyte; conditions: read-out: CLH
[2] = Intrinsic clearance in rat liver microsomes measured per mg of protein at 1 uM by LC/MS-MS analysis; assay type: ADME, Microsome; conditions: read-out: CLH
[3] = Elimination half life in human plasma at 1 mM by HR-LC-MS analysis; assay type: ADME, cell-free; conditions: read-out: beta t1/2
[4] = Intrinsic clearance in human liver microsomes measured per mg of protein at 1 uM by LC/MS-MS analysis; assay type: ADME, Microsome; conditions: read-out: CLH
[5] = Elimination half life in Sprague-Dawley rat plasma at 1 mM by HR-LC-MS analysis; assay type: ADME, cell-free; conditions: read-out: beta t1/2
[6] = Half life in simulated gastric fluid at 2 uM by LC-MS analysis; assay type: physicochemical
Procedure, shortened: (§1)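 Compounds were incubated in simulated gastric fluid for 1 h or simulated intestinal fluid for 4 h. Unchanged parent was quantified by LC-MS.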

[7] = Half life in simulated intestinal fluid at 2 uM by LC-MS analysis; assay type: physicochemical; procedure, shortened: as §1
Cytochrome P450 2C9 = Cytochrome P450 2C9 (Homo sapiens, UniProt P11712); assay: Inhibition of CYP2C9 in human liver microsomes assessed as diclofenac 4'-hydroxylation by LC-MS/MS analysis; assay type: ADME, Microsome
Chain of Cytochrome P450 2C9 (P11712 whole entry): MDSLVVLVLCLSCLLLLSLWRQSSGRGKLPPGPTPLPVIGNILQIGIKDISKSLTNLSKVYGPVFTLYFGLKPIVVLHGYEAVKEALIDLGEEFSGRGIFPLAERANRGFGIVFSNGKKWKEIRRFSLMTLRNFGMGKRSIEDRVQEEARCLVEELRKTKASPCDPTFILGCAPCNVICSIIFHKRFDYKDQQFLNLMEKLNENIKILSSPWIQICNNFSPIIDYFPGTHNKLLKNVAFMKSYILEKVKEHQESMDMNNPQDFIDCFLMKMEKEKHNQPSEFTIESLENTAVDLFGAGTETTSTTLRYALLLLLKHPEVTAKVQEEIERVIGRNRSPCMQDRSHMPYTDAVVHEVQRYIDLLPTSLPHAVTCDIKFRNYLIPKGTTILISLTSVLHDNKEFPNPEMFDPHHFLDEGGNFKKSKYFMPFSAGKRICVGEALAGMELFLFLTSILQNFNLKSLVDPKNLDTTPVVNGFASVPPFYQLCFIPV

[8] = n-octanol-KH2PO4-Na2HPO4 buffer partition coefficient, log D of the compound at pH 7.4 by shake flask method; assay type: physicochemical
[9] = Protein binding in plasma (unknown origin); assay type: ADME, cell-free; conditions: read-out: PPB
[10] = target: T1, Prostaglandin G/H synthase 1 (Ovis aries) (UniProt P05979); assay: […] at ovine COX-1 at 10 uM relative to control; set-up: scale not given: the % may be the effect or the level left
T1 sequence (whole entry): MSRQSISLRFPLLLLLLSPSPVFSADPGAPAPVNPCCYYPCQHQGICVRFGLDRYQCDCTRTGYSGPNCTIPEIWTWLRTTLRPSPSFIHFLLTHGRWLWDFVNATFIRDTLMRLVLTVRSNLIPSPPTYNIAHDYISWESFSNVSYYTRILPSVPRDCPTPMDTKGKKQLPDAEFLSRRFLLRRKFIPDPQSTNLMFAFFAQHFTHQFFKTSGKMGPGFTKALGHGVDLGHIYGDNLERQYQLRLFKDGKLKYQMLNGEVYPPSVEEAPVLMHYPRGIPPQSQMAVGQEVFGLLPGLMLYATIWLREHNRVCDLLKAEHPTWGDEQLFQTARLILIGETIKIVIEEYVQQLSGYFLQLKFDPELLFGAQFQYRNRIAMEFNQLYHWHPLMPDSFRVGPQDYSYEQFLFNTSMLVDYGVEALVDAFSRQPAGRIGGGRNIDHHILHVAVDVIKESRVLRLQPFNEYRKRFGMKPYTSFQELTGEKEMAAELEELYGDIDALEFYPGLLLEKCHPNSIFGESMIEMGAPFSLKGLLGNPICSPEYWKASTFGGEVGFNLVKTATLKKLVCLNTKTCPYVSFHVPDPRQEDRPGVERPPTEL
Procedure, shortened: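 Ovine COX-1 activity measured with a commercial kit, following the manufacturer's protocol. Compounds were tested in duplicate at 10 μM final concentration. Activity is expressed as inhibition relative to control.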

[11] = target: T2, Prostaglandin D2 receptor 2 (Homo sapiens, UniProt Q9Y5Y4); assay: Displacement of [3H]PGD2 from recombinant human CRTH2 receptor expressed in HEK293 cell membranes after 90 mins by scintillation counting analysis
T2 sequence (Q9Y5Y4 whole entry): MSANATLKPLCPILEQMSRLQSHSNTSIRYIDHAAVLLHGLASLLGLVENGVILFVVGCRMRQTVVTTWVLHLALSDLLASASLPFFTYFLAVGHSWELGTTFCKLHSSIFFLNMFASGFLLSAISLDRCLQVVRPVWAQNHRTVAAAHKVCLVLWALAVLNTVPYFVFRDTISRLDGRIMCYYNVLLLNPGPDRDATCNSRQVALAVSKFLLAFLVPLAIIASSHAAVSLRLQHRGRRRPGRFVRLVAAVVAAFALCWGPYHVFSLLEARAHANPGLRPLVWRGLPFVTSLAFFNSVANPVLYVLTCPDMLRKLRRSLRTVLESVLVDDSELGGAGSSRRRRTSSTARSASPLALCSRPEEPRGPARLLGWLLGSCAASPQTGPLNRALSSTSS
Procedure, shortened: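 Membranes from HEK293 cells expressing hCRTH2 (80 μg protein/well) in Tris pH 7.4 buffer with NaCl, EDTA, 0.1% BSA were incubated with 2.5 nM [3H]PGD2 for 90 min at room temperature. Nonspecific binding was defined with 10 μM PGD2. Samples were filtered on PEI-soaked GF/C and read by scintillation counting.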

Cytochrome P450 3A4 = Cytochrome P450 3A4 (Homo sapiens, UniProt P08684); assay: Inhibition of CYP3A4 in human liver microsomes assessed as midazolam-1'-hydroxylation by LC-MS/MS analysis; assay type: ADME, Microsome
Chain of Cytochrome P450 3A4 (P08684 whole entry): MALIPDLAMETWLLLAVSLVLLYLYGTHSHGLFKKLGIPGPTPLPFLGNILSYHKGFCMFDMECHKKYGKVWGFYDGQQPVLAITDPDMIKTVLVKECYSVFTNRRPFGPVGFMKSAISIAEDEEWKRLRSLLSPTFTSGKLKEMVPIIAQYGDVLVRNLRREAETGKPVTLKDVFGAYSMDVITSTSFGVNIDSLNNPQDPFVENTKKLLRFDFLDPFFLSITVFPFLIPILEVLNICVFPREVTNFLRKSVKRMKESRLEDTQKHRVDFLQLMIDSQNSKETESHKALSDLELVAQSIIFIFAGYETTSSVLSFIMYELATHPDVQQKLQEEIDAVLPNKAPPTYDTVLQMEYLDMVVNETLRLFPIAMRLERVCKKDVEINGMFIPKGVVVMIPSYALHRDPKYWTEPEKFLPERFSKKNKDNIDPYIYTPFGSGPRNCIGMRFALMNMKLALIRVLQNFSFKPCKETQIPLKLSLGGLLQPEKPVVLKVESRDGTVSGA

Cytochrome P450 2D6 = Cytochrome P450 2D6 (Homo sapiens, UniProt P10635); assay: Inhibition of CYP2D6 in human liver microsomes assessed as dextromethorphan O-demethylation by LC-MS/MS analysis; assay type: ADME, Microsome
Chain of Cytochrome P450 2D6 (P10635 whole entry): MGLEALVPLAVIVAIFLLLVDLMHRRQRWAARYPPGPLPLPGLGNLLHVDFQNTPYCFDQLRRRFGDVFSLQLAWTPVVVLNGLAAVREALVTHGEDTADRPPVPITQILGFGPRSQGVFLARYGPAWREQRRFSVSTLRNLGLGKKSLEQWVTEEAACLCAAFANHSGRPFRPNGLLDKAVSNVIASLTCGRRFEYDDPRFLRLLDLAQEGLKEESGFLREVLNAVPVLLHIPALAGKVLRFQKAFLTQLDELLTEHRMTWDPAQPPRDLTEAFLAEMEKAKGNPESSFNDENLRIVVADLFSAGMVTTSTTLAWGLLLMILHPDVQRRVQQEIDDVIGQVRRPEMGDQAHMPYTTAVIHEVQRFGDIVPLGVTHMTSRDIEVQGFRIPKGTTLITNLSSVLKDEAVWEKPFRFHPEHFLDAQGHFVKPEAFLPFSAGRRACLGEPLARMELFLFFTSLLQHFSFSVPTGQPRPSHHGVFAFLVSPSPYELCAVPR

[12] = Solubility of the compound in aqueous buffer at pH 7; assay type: physicochemical
Procedure, shortened: (§2)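 Compound was stirred in water, 60 mM citrate buffer pH 4 or 70 mM phosphate buffer pH 7 at 300 rpm, 25 °C, for 24 h. The mixture was filtered, and the filtrate concentration was measured by HPLC-UV at 250 nm against a calibration curve.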

[13] = Solubility of the compound in aqueous buffer at pH 4; assay type: physicochemical; procedure, shortened: as §2
[14] = target: T3, Prostaglandin D2 receptor (Homo sapiens, UniProt Q13258); assay: Displacement of [3H]PGD2 from recombinant human prostanoid DP1 receptor expressed in CHO cells after 90 mins by scintillation counting analysis; assay type: cell-based
T3 sequence (Q13258 whole entry): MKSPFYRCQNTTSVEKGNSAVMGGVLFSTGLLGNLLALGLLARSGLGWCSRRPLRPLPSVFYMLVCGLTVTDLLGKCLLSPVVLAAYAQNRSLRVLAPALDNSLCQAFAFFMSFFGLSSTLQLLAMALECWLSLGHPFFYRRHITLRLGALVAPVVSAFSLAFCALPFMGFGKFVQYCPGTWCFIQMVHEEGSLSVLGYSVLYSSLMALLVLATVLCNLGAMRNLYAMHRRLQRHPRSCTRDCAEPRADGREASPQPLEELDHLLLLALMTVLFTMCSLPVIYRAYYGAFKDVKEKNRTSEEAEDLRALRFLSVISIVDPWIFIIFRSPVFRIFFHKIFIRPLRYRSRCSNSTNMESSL
Procedure, shortened: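 Competitive binding with CHO cells stably expressing high levels of recombinant hDP1, using [3H]PGD2 as ligand; IC50 reported.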

[15] = target: T2, Prostaglandin D2 receptor 2; assay: Antagonist activity at CRTH2 receptor in human eosinophils assessed as inhibition of PGD2-induced cell shape change incubated for 1 hr prior to PGD2 induction measured after 5 mins by FACS flow cytometric analysis in presence of human plasma; conditions: in the assay text read “incubated for 10 mins” for “incubated for 1 hr”
Procedure, shortened: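 Polymorphonuclear cells isolated from healthy-donor blood on a Polymorphprep gradient (500g, 30 min), erythrocytes lysed hypotonically. Cells stained 1 h with CD49d-APC, mixed with human plasma, preincubated with antagonist, then stimulated with 15 nM PGD2 for 5 min at 37 °C. Fixed in cold 1% paraformaldehyde. Eosinophils gated by CD49d/SSC; activation read as % cells with raised forward scatter.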

Structure (SMILES) | hepatocyte CLint at 1 µM [1] [µL/min/1e6 cells] | microsomal CLint at 1 µM [2] [µL/min/mg] | half-life [3] [h] | microsomal CLint at 1 µM [4] [µL/min/mg] | half-life [5] [h] | half-life at 2 µM [6] [h] | half-life at 2 µM [7] [h] | IC50 (Cytochrome P450 2C9) [nM] | logD [8] | fraction unbound [9] | Activity [10] [%] | IC50 [11] [nM] | IC50 (Cytochrome P450 3A4) [nM] | IC50 (Cytochrome P450 2D6) [nM] | solubility [12] [µg/mL] | solubility [13] [µg/mL] | IC50 [14] [nM] | IC50 [15] [nM]
O=C(O)Cn1c2c(c3ccccc31)CN(C(=O)c1ccccc1)CC2 | 0.9 | < 4 | > 4 | 5 | > 4 | > 1 | > 4 | 15000 | -1.2 | < 0.03 | < 30 |  |  |  |  |  |  | 
O=C(O)Cn1c2c(c3ccccc31)CN(C(=O)C1CCCCC1)CC2 |  |  |  |  |  |  |  |  |  | < 0.03 | < 30 | 70 |  |  |  |  |  | 
O=C(O)Cn1c2c(c3cc(F)ccc31)CN(C(=O)c1cccs1)CC2 | 2.1 | 8 | > 4 | < 4 | > 4 | > 1 | > 4 | 43000 | 0.2 | < 0.03 | < 30 | 4 | > 50000 | > 50000 | 930 (≈ 2590 µM) | 80 (≈ 223 µM) | > 10000 | 34
CCc1ccc(-c2ccc(C(=O)N3CCc4c(c5ccccc5n4CC(=O)O)C3)cc2)cc1 | 5.3 | 31 | > 4 | 85 | > 4 | > 1 | > 4 | 14000 | 1.8 | < 0.03 | < 30 | 4 | > 50000 | > 50000 | 30 (≈ 68.4 µM) | 1 (≈ 2.28 µM) | 780 | 240
O=C(O)Cn1c2c(c3cc(F)ccc31)CN(C(=O)c1cccc3ccccc13)CC2 [SETIPIPRANT] | 3.1 | 5 | > 4 | 5 | > 4 | > 1 | > 4 | > 50000 | 0.1 | < 0.03 | < 30 | 6 | > 50000 | > 50000 | 880 (≈ 2190 µM) | 90 (≈ 224 µM) | 1290 | 235
COc1ccc2c(c1)c1c(n2CC(=O)O)CCN(C(=O)c2ccccc2)C1 |  |  |  |  |  |  |  |  |  | < 0.03 | < 30 | 62 |  |  |  |  |  | 
O=C(O)Cn1c2c(c3ccccc31)CN(C(=O)c1cccc3ccccc13)CC2 | 1.5 | 36 | > 4 | < 4 | > 4 | > 1 | > 4 | 40000 | 0.2 | < 0.03 | < 30 | 9 | > 50000 | > 50000 | 830 (≈ 2160 µM) | 90 (≈ 234 µM) | 780 | 
CCc1ccc(-c2ccc(C(=O)N3CCc4c(c5cccc(Cl)c5n4CC(=O)O)C3)cc2)cc1 |  |  |  |  |  |  |  |  |  | < 0.03 | < 30 | 23 |  |  |  |  | 120 | 
O=C(O)Cn1c2c(c3cc(F)ccc31)CN(C(=O)Cc1cccc3ccccc13)CC2 |  | 63 | > 4 | 6 | > 4 | > 1 | > 4 | 16000 | 0.2 | < 0.03 | < 30 | 4 | > 50000 | > 50000 | 560 (≈ 1340 µM) | 21 (≈ 50.4 µM) | > 10000 | 275
O=C(O)Cn1c2c(c3cc(F)ccc31)CN(C(=O)CCc1cccc3ccccc13)CC2 |  |  |  |  |  |  |  |  |  | < 0.03 | < 30 | 10 |  |  |  |  | > 10000 | 
O=C(O)Cn1c2c(c3cc(Cl)ccc31)CN(C(=O)c1cccc3ccccc13)CC2 |  |  |  |  |  |  |  |  |  | < 0.03 | < 30 | 4 |  |  |  |  | 690 | 
CC(C)c1ccc2c(c1)c1c(n2CC(=O)O)CCN(C(=O)c2ccccc2)C1 |  |  |  |  |  |  |  |  |  | < 0.03 | < 30 | 42 |  |  |  |  |  | 
O=C(O)Cn1c2c(c3cc(F)cc(Cl)c31)CN(C(=O)c1cccc3ccccc13)CC2 |  |  |  |  |  |  |  |  |  | < 0.03 | < 30 | 70 |  |  |  |  | 310 | 
O=C(O)Cn1c2c(c3cc(C(F)(F)F)ccc31)CN(C(=O)c1ccccc1)CC2 |  |  |  |  |  |  |  |  |  | < 0.03 | < 30 | 9 |  |  |  |  | > 10000 | 
O=C(O)Cn1c2c(c3cc(F)cc(Cl)c31)CN(C(=O)c1cccc(Cl)c1)CC2 |  |  |  |  |  |  |  |  |  | < 0.03 | < 30 | 190 |  |  |  |  | 4100 | 
Cc1ccc2c(c1)c1c(n2CC(=O)O)CCN(C(=O)c2cccc3ccccc23)C1 |  |  |  |  |  |  |  |  |  | < 0.03 | < 30 | 5 |  |  |  |  | 2700 | 340
O=C(O)Cn1c2c(c3cc(F)ccc31)CN(C(=O)Cc1c[nH]c3ccccc13)CC2 |  | 23 | > 4 | < 4 | > 4 | > 1 | > 4 | > 50000 | -0.3 | < 0.03 | < 30 | 5 | > 50000 | > 50000 | 800 (≈ 1970 µM) | 115 (≈ 284 µM) | > 10000 | 50
O=C(O)Cn1c2c(c3cc(C(F)(F)F)ccc31)CN(C(=O)c1cccc3ccccc13)CC2 |  |  |  |  |  |  |  |  |  | < 0.03 | < 30 | 11 |  |  |  |  | 2200 | 
